Activity calls are given as the source filed them. Unless noted, no cut-off for these calls is given here.
How the values were obtained:
[1] = molecular target: T1, Lipoprotein lipase (Bos taurus) (UniProt P11151); experiment: Induction of bovine LPL stabilization using intralipid as substrate at 12.5 uM preincubated for 10 mins with human recombinant ANGPTL4 followed by substrate addition measured after 45 mins relative to control
T1 sequence (whole entry): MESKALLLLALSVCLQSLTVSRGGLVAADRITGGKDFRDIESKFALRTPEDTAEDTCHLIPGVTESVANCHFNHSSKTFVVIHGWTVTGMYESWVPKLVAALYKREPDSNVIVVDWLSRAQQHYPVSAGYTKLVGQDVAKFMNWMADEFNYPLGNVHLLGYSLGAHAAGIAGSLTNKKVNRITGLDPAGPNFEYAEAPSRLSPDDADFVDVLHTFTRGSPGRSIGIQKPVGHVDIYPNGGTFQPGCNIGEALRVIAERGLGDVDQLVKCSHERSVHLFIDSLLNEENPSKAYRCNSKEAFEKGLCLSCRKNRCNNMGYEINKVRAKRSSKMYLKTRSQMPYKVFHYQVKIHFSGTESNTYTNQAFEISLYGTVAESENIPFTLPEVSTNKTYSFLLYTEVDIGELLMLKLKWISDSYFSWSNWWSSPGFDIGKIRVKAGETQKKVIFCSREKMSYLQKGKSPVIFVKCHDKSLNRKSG
Procedure, shortened: (§1)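 Compound in DMSO in buffer (50 mM potassium phosphate pH 7.4, 0.15 M NaCl, 0.01% Triton X-100), with human ANGPTL4 N-terminal fragment (aa 26-184, 75 nM final) and bovine LPL (15 nM final). Preincubated 10 min at 25 °C with shaking. Stopped after 45 min with 2.5% Triton X-100, and NEFA measured enzymatically. Activity normalised between DMSO+LPL+ANGPTL4 (0%) and DMSO+LPL (100%).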

[2] = molecular target: T1, Lipoprotein lipase (Bos taurus); experiment: Induction of bovine LPL stabilization using intralipid as substrate at 25 uM preincubated for 10 mins with human recombinant ANGPTL4 followed by substrate addition measured after 45 mins relative to control; procedure, shortened: as §1
[3] = molecular target: T1, Lipoprotein lipase (Bos taurus); experiment: Induction of bovine LPL stabilization using intralipid as substrate at 6.25 uM preincubated for 10 mins with human recombinant ANGPTL4 followed by substrate addition measured after 45 mins relative to control; procedure, shortened: as §1
Mus musculus = experiment: Hypolipidemic activity in C57B16/J mouse assessed as reduction in plasma triglyceride level at 10 mg/kg, ip qd administered for 4 days followed by olive oil injection through oral gavage one hour post last dose measured at 180 mins; assay type: functional, organism-based
Procedure, shortened: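 Female C57B16/J mice, 8-9 weeks, about 18 g, n = 8/group. Given 10 mg/kg i.p. once daily for 4 days, 0.5 ml in PBS pH 7.4 with 3% DMSO and 0.2% Triton X-100. Fasted 8 h before the last dose, then 0.2 ml oral olive oil gavage 1 h after it. Tail-vein EDTA plasma taken at baseline and every 60 min to 180 min. TG measured enzymatically, reported as mean ± SD.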

[4] = molecular target: T1, Lipoprotein lipase (Bos taurus); experiment: Induction of bovine LPL stabilization using intralipid as substrate at 3.12 uM preincubated for 10 mins with human recombinant ANGPTL4 followed by substrate addition measured after 45 mins relative to control; procedure, shortened: as §1
Plasma = experiment: Drug level in human plasma treated with 1,3-Dioxo-2-(4-(piperidin-1-yl)-3-(p-tolylcarbamoyl)phenyl)isoindoline-5-carboxylic acid at 10 uM after 24 hrs by LC-MS/MS analysis; assay type: ADME, cell-free

Activity [1] | Activity [2] | Activity [3] | Activity [4] | Drug metabolism (Plasma) | SMILES | Activity (Mus musculus)
inactive | 49% | inactive | inactive |  | Cc1ccc(NC(=O)c2cc(-c3nc4ccc(C(=O)O)cc4[nH]3)ccc2N2CCCCC2)cc1 | Active
85.5% | 24.5% | 101% | 35% |  | Cc1ccc(NC(=O)c2cc(-c3cc4cc(C(=O)O)ccc4[nH]3)ccc2N2CCCCC2)cc1 | Active
inactive | 38.8% | inactive | inactive | metabolite_detected | Cc1ccc(NC(=O)c2cc(NC(=O)c3cc(C(=O)O)ccc3C(=O)O)ccc2N2CCCCC2)cc1 | 
inactive | inactive | inactive | inactive | metabolite_detected | Cc1ccc(NC(=O)c2cc(N)ccc2N2CCCCC2)cc1 | 
7% | 24.6% | 5% | inactive |  | Cc1ccc(NC(=O)c2cc(Nc3ccc(C)cc3)cc(N3C(=O)c4ccc(C(=O)O)cc4C3=O)c2)cc1 | 
inactive | 30.6% | inactive | inactive | metabolite_detected | Cc1ccc(NC(=O)c2cc(NC(=O)c3ccc(C(=O)O)cc3C(=O)O)ccc2N2CCCCC2)cc1 | 
31.8% | 67.8% | 19.3% | 4% |  | CCCCCCNC(=O)c1cc(N2C(=O)c3ccc(C(=O)O)cc3C2=O)ccc1NCCCCCC | 
inactive | inactive | inactive | inactive |  | Cc1ccc(NC(=O)c2cc(Cl)cc(N3C(=O)c4ccc(C(=O)O)cc4C3=O)c2)cc1 | 
63.9% | 52.2% | 44.3% | inactive |  | CCc1cccc(NC(=O)c2cc(N3C(=O)c4ccc(C(=O)O)cc4C3=O)ccc2Nc2ccccc2)c1 | 
inactive | inactive | inactive | inactive |  | Cc1ccc(NC(=O)c2cc(N3C(=O)c4ccc(C(=O)O)cc4C3=O)ccc2N2CCN(C)CC2)cc1 | 
10% | 19.2% | 5.9% | 13.6% |  | CCCCCCCCCCNc1ccc(N2C(=O)c3ccc(C(=O)O)cc3C2=O)cc1C(=O)Nc1ccc(C)cc1 | 
inactive | inactive | inactive | inactive |  | O=C1c2ccccc2C(=O)N1c1ccccc1 | 
inactive | inactive | inactive | inactive |  | Cc1ccc(NC(=O)c2cc(-n3cc4ccccc4n3)ccc2N2CCCCC2)cc1 | 
73.1% | 89.4% | 4.2% | inactive |  | Cc1ccc(NC(=O)c2cc(Nc3ccccc3)cc(N3C(=O)c4ccc(C(=O)O)cc4C3=O)c2)cc1 | 
inactive | inactive | inactive | inactive |  | Cc1ccc(NC(=O)c2cc(N3C(=O)c4cccc(C(=O)O)c4C3=O)ccc2N2CCCCC2)cc1 | 
inactive | 96.7% | inactive | inactive |  | Cc1ccc(NC(=O)c2ccc(N3CCCCC3)cc2N2C(=O)c3ccc(C(=O)O)cc3C2=O)cc1 | 
71% | 53.1% | 55.6% | inactive |  | CC(C)c1ccc(NC(=O)c2cc(N3C(=O)c4ccc(C(=O)O)cc4C3=O)ccc2N2CCCCC2)cc1 | 

— ChEMBL document CHEMBL3745639, “Structure-activity relationships for lipoprotein lipase agonists that lower plasma triglycerides in vivo” (Eur J Med Chem, 2015)
